Laboratory results reported in ChEMBL document CHEMBL3352487, “Synthesis, antibacterial activity, and biological evaluation of formyl hydroxyamino derivatives as novel potent peptide deformylase inhibitors against drug-resistant bacteria” (Eur J Med Chem, 2014).
Converted amounts (≈) assume the structure as drawn.

Key:
Staphylococcus aureus [1] = assay: Antimicrobial activity against Staphylococcus aureus MRSA08-12 in peritonitis mouse model assessed as mortality of host at 5 mg/kg, iv as single dose relative to control; type: functional
Method in brief: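 Outbred KM mice (20–25 g) infected i.p. with a 90–100% lethal dose (5 × 10^7 CFU/mL) in 0.5 mL brain heart infusion broth with 5% mucin. Single i.v. dose of 1.25–20 mg/kg in 20% DMSO, 0.1 mL. Ten mice per dose; daily monitoring for 14 days; ED50 from cumulative mortality by Bliss's method.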

[2] = AUC (0 to infinity) in Sprague-Dawley rat at 5 mg/kg, iv; type: ADME, organism-based; parameters: time infinity, dose 5 mg/kg, route intravenous; conditions: plasma
Moraxella catarrhalis = assay: Antimicrobial activity against Moraxella catarrhalis 1502 after 24 hrs by broth microdilution method; type: functional; conditions: Moraxella catarrhalis, 1502, 24 h
Method in brief: (§1)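 Broth microdilution following NCCLS M7-A4; ATCC strains and clinical isolates from a provincial hospital.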

Staphylococcus aureus [3] = assay: Antimicrobial activity against Staphylococcus aureus isolate CARTER 37 after 24 hrs by broth microdilution method; type: functional; conditions: isolate CARTER 37, 24 h
Method in brief: (§2)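 Broth microdilution following NCCLS M7-A4, using ATCC strains and clinical isolates from a provincial hospital.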

Staphylococcus aureus [4] = assay: Antimicrobial activity against Staphylococcus aureus isolate F89 after 24 hrs by broth microdilution method; type: functional; conditions: isolate F89, 24 h; method in brief: as §1
[5] = AUC (0 to t) in Sprague-Dawley rat at 25 mg/kg, po; type: ADME, organism-based; parameters: dose 25 mg/kg, route oral; conditions: plasma
Streptococcus pneumoniae = assay: Antimicrobial activity against Streptococcus pneumoniae 1629 after 24 hrs by broth microdilution method; type: functional; conditions: Streptococcus pneumoniae, 1629, 24 h; method in brief: as §1
Staphylococcus aureus [6] = assay: Antimicrobial activity against Staphylococcus aureus MRSA08-12 in peritonitis mouse model administered intravenously as single dose; type: functional; conditions: MRSA08-12, iv
Staphylococcus aureus [7] = assay: Antimicrobial activity against Staphylococcus aureus MRSA08-12 in peritonitis mouse model assessed as mortality of host at 2.5 mg/kg, iv as single dose relative to control; type: functional
Method in brief: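 KM outbred mice (20–25 g) inoculated intraperitoneally with a 90-to-100%-lethal dose (5 × 10^7 CFU/mL) of MRSA08-12 in 0.5 mL brain heart infusion broth with 5% mucin. Single i.v. dose in 20% DMSO, 0.1 mL; doses 1.25–20 mg/kg, 10 mice per dose. Cumulative mortality tracked daily for 14 days; ED50 by Bliss's method.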

[8] = Fraction unbound in CD1 mouse plasma at 2 uM by equilibrium dialysis; type: ADME, cell-free
Method in brief: (§3)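 Pooled CD-1 mouse plasma spiked to 2 µM final, equilibrium dialysis in triplicate against 100 mM PBS pH 7.4, 4 h at 37 °C with rotation; matrix-matched samples acetonitrile-precipitated, LC-MS/MS with internal standards. Unbound = free/total ×100; recovery = (free+total)/pre-dialysis ×100.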

[9] = Drug recovery in CD1 mouse plasma at 2 uM by equilibrium dialysis; type: ADME, cell-free; conditions: read-out: Drug recovery; method in brief: as §3
Mus musculus [10] = assay: Acute toxicity in KM mouse assessed as skin abnormality at 250 mg/kg, iv measured for 14 days by necropsy; type: organism-based; parameters: dose 250 mg/kg, route intravenous; conditions: in vivo, 336 h
Method in brief: (§4)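 Outbred KM mice (SPF, 20–25 g; nine male, ten female) given a single tail-vein injection of 100 or 250 mg/kg in PBS pH 6.5 with 20% DMSO over about 60 s. Behaviour, weight, coat colour, anal temperature, food and water intake, and urine and stool weight followed for 14 days. On day 14, gross necropsy of skin, lungs, heart, liver, kidneys and spleen.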

[11] = tested on: Staphylococcus epidermidis; assay: Antimicrobial activity against Staphylococcus epidermidis after 24 hrs by broth microdilution method; type: functional; method in brief: as §1
[12] = Mean residence time (0 to t) in Sprague-Dawley rat at 25 mg/kg, po; type: ADME, organism-based; parameters: dose 25 mg/kg, route oral; conditions: in vivo
Staphylococcus aureus [13] = assay: Antimicrobial activity against methicillin-susceptible Staphylococcus aureus after 24 hrs by broth microdilution method; type: functional; method in brief: as §1
[14] = Protein binding in CD1 mouse plasma at 2 uM by equilibrium dialysis; type: ADME, cell-free; conditions: read-out: PPB (converted)
Staphylococcus aureus [15] = assay: Antimicrobial activity against Staphylococcus aureus isolate 306 after 24 hrs by broth microdilution method; type: functional; conditions: isolate 306, 24 h; method in brief: as §1
[16] = Half life in Sprague-Dawley rat at 5 mg/kg, iv; type: ADME, organism-based; parameters: dose 5 mg/kg, route intravenous; conditions: in vivo
Staphylococcus aureus [17] = assay: Antimicrobial activity against Staphylococcus aureus isolate OGA833 after 24 hrs by broth microdilution method; type: functional; conditions: isolate OGA833, 24 h; method in brief: as §1
Escherichia coli = assay: Antimicrobial activity against Escherichia coli isolate 2 after 24 hrs by broth microdilution method; type: functional; conditions: isolate 2, 24 h; method in brief: as §1
Staphylococcus aureus [18] = assay: Antimicrobial activity against Staphylococcus aureus isolate MILES HALL after 24 hrs by broth microdilution method; type: functional; method in brief: as §2
Staphylococcus aureus [19] = assay: Antimicrobial activity against Staphylococcus aureus isolate MN 1255 after 24 hrs by broth microdilution method; type: functional; conditions: isolate MN 1255, 24 h; method in brief: as §1
Staphylococcus aureus [20] = assay: Antimicrobial activity against Staphylococcus aureus isolate CL 1033 after 24 hrs by broth microdilution method; type: functional; conditions: isolate CL 1033, 24 h; method in brief: as §1
[21] = Stability of the compound in artificial gastric juice measured every 2 hrs for 12 hrs by HPLC analysis; type: ADME; conditions: simulated gi fluid
[22] = Stability of the compound in artificial intestinal juice measured every 2 hrs for 12 hrs by HPLC analysis; type: physicochemical; conditions: simulated gi fluid
[23] = AUC (0 to infinity) in Sprague-Dawley rat at 25 mg/kg, po; type: ADME, organism-based; parameters: dose 25 mg/kg, route oral, time infinity; conditions: plasma
Haemophilus influenzae = assay: Antimicrobial activity against AcrA-deficient Haemophilus influenzae H128 after 24 hrs by broth microdilution method; type: functional; conditions: H128, 24 h; method in brief: as §1
Staphylococcus aureus [24] = assay: Antimicrobial activity against Staphylococcus aureus isolate Ealing 23 after 24 hrs by broth microdilution method; type: functional; conditions: isolate Ealing 23, 24 h; method in brief: as §2
Mus musculus [25] = assay: Acute toxicity in KM mouse assessed as kidney abnormality at 250 mg/kg, iv measured for 14 days by necropsy; type: organism-based; parameters: dose 250 mg/kg, route intravenous; conditions: in vivo, 336 h; method in brief: as §4
Staphylococcus aureus [26] = assay: Antimicrobial activity against Staphylococcus aureus after 24 hrs by broth microdilution method; type: functional; method in brief: as §1
Mus musculus [27] = assay: Acute toxicity in KM mouse assessed as liver abnormality at 250 mg/kg, iv measured for 14 days by necropsy; type: organism-based; parameters: dose 250 mg/kg, route intravenous; conditions: in vivo, 336 h; method in brief: as §4
Staphylococcus aureus [28] = assay: Antimicrobial activity against Staphylococcus aureus isolate Smith ATCC 13709 after 24 hrs by broth microdilution method; type: functional; conditions: isolate Smith ATCC 13709, 24 h; method in brief: as §2
Staphylococcus aureus [29] = assay: Antimicrobial activity against Staphylococcus aureus ATCC 29213 after 24 hrs by broth microdilution method; type: functional; conditions: ATCC 29213, 24 h; method in brief: as §1
Staphylococcus aureus [30] = assay: Antimicrobial activity against Staphylococcus aureus isolate SWEETING after 24 hrs by broth microdilution method; type: functional; method in brief: as §2
Staphylococcus aureus [31] = assay: Antimicrobial activity against Staphylococcus aureus isolate 934387 after 24 hrs by broth microdilution method; type: functional; conditions: isolate 934387, 24 h; method in brief: as §2
hERG (KCNH2) = hERG (KCNH2) (Homo sapiens, UniProt Q12809); assay: Inhibition of human ERG at 10 uM
Sequence of hERG (KCNH2) (Q12809 whole entry): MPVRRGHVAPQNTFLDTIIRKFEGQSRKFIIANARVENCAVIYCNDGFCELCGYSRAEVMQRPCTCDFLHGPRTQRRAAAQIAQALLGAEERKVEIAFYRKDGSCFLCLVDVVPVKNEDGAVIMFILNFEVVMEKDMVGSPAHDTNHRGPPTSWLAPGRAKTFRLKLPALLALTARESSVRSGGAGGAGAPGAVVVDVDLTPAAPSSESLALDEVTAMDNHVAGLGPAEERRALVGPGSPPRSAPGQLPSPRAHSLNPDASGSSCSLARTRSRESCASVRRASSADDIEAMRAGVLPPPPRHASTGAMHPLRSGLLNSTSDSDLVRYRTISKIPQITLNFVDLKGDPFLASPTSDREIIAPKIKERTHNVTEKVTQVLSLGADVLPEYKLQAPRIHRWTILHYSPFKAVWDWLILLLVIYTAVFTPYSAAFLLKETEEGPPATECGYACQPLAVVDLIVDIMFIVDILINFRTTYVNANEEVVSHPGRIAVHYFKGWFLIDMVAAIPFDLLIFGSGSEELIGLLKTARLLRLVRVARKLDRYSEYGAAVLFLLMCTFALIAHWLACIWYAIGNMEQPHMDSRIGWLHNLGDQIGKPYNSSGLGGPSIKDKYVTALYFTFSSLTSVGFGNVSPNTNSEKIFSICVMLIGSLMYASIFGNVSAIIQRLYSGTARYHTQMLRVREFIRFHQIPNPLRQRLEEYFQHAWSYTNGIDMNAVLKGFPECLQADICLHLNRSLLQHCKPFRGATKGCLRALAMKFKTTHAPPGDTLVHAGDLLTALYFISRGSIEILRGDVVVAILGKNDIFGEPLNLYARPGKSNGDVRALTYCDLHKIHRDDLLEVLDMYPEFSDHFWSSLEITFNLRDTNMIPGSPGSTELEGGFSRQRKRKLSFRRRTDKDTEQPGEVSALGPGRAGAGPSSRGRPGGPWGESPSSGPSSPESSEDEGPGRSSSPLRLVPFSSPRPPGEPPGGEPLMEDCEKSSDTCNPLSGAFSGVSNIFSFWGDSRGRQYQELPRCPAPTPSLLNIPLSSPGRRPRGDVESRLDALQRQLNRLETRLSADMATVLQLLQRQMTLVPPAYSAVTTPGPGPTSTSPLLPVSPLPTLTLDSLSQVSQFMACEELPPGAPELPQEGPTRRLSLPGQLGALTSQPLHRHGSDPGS

Staphylococcus aureus [32] = assay: Antimicrobial activity against Staphylococcus aureus isolate CL 939 after 24 hrs by broth microdilution method; type: functional; conditions: isolate CL 939, 24 h; method in brief: as §2
Staphylococcus aureus [33] = assay: Antimicrobial activity against Staphylococcus aureus isolate RN1030 after 24 hrs by broth microdilution method; type: functional; conditions: isolate RN1030, 24 h; method in brief: as §2
Staphylococcus aureus [34] = assay: Antimicrobial activity against Staphylococcus aureus isolate 934335 after 24 hrs by broth microdilution method; type: functional; conditions: isolate 934335, 24 h; method in brief: as §1

SMILES: CCCC[C@H](CN(O)C=O)C(=O)N1CC=C[C@H]1C(=O)Nc1ccc(F)c[n+]1[O-]
- mortality at 5 mg/kg (Staphylococcus aureus [1]): 60%
- AUC(0-inf) [2]: 1960 ng·h/mL
- MIC (Moraxella catarrhalis): ≤ 0.06 µg/mL
- MIC (Staphylococcus aureus [3]): 0.5 µg/mL (≈ 1.27 µM)
- MIC (Staphylococcus aureus [4]): 1 µg/mL (≈ 2.54 µM)
- AUC(0-t) [5]: 3320 ng·h/mL
- MIC (Streptococcus pneumoniae): 1 µg/mL (≈ 2.54 µM)
- ED50 (Staphylococcus aureus [6]): 6.25 mg/kg
- mortality at 2.5 mg/kg (Staphylococcus aureus [7]): 80%
- fraction unbound at 2 µM [8]: 0.467
- recovery at 2 µM [9]: 91.2%
- Activity (Mus musculus [10]): Non-toxic
- MIC [11]: 1 µg/mL (≈ 2.54 µM)
- MRT last [12]: 2.34 h
- MIC (Staphylococcus aureus [13]): 1 µg/mL (≈ 2.54 µM)
- fraction unbound at 2 µM [14]: 0.467
- MIC (Staphylococcus aureus [15]): 2 µg/mL (≈ 5.07 µM)
- half-life [16]: 1.17 h
- MIC (Staphylococcus aureus [17]): 0.5 µg/mL (≈ 1.27 µM)
- MIC (Escherichia coli): 64 µg/mL (≈ 162 µM)
- MIC (Staphylococcus aureus [18]): 0.5 µg/mL (≈ 1.27 µM)
- MIC (Staphylococcus aureus [19]): 0.25 µg/mL (≈ 0.634 µM)
- MIC (Staphylococcus aureus [20]): 1 µg/mL (≈ 2.54 µM)
- Stability [21]: Stable
- Stability [22]: Stable
- AUC(0-inf) [23]: 3390 ng·h/mL
- MIC (Haemophilus influenzae): ≤ 0.06 µg/mL
- MIC (Staphylococcus aureus [24]): 0.5 µg/mL (≈ 1.27 µM)
- Activity (Mus musculus [25]): Non-toxic
- MIC (Staphylococcus aureus [26]): 0.5 µg/mL (≈ 1.27 µM)
- Activity (Mus musculus [27]): Non-toxic
- MIC (Staphylococcus aureus [28]): 0.25 µg/mL (≈ 0.634 µM)
- MIC (Staphylococcus aureus [29]): 1 µg/mL (≈ 2.54 µM)
- MIC (Staphylococcus aureus [30]): 0.125 µg/mL (≈ 0.317 µM)
- MIC (Staphylococcus aureus [31]): 0.5 µg/mL (≈ 1.27 µM)
- inhibition at 10 µM (hERG (KCNH2)): 6.71%
- MIC (Staphylococcus aureus [32]): 0.125 µg/mL (≈ 0.317 µM)
- MIC (Staphylococcus aureus [33]): 0.5 µg/mL (≈ 1.27 µM)
- MIC (Staphylococcus aureus [34]): 0.25 µg/mL (≈ 0.634 µM)
